Measurements reported in article PMC4358770 (Journal of medicinal chemistry, 2010).
Like-named read-outs stand apart in the source and are kept apart here.

Legend:
P2Y1R = conditions: read-out: EC50 at P2Y1R; cited from earlier work
[1] = target: calf intestine alkaline phosphatase (Bos taurus, UniProt P19111); assay: Hydrolysis by alkaline phosphatase; conditions: for degradation by alkaline phosphatase after 3 h: 0.2 mg analogue/77.5 μL, 12.5 units of AP, 37 °C; for resistance to hydrolysis by alkaline phosphatase: over 30 min at 37 °C
calf intestine alkaline phosphatase, sequence (P19111 20-533): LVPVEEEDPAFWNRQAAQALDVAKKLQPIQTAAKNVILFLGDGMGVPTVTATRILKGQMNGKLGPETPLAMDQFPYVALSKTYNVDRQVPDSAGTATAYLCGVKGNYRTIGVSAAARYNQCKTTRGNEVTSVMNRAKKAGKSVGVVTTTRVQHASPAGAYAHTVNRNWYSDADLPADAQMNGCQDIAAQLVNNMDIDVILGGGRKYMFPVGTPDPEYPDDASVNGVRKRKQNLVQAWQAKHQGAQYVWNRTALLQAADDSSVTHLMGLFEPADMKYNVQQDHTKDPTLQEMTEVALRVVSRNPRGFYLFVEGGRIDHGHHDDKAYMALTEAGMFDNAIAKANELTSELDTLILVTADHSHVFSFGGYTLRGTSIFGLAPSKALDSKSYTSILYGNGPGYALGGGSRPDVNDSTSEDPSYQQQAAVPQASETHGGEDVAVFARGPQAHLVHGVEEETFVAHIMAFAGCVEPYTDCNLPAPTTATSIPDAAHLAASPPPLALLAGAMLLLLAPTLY

[2] = Stability in human blood serum at 37 °C; type: in vitro ADME
rabbit IOP [3] = conditions: topically applied to New Zealand white rabbits; cited from earlier work
[4] = pKa and ionization of the terminal phosphate/phosphonate; type: physicochemical; conditions: pH 7.4, terminal phosphate/phosphonate
rabbit IOP [5] = assay: IOP measurements in normotensive rabbits; type: in vivo, New Zealand white rabbits
Outline: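 Male New Zealand white rabbits (2.5 ± 0.5 kg) on a 12 h/12 h light/dark cycle. Test compound was applied unilaterally to the cornea at 100 μM in 10 μL, with 0.9% saline vehicle in the contralateral eye. Design was blinded, with two baseline readings by rebound tonometer and follow-up to 8 h. Dose–response used 1 nM–100 μM, taking the maximal response per dose. […] Mean-time effect was the time from 50% maximal IOP decrease to 50% recovery. Mean ± SEM of 8–10 experiments.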

[6] = cited from earlier work
[7] = pH 1.4, 37 °C; cited from earlier work
[8] = Chemical stability at pH 1.4 and 37 °C, monitored by HPLC; type: physicochemical; conditions: for t1/2 of hydrolysis at pH 1.4: pH 1.4, 37 °C, KCl/HCl buffer
turkey P2Y1 receptor = turkey P2Y1 receptor (Meleagris gallopavo, UniProt P49652); type: cell-based
turkey P2Y1 receptor, sequence (P49652 whole entry): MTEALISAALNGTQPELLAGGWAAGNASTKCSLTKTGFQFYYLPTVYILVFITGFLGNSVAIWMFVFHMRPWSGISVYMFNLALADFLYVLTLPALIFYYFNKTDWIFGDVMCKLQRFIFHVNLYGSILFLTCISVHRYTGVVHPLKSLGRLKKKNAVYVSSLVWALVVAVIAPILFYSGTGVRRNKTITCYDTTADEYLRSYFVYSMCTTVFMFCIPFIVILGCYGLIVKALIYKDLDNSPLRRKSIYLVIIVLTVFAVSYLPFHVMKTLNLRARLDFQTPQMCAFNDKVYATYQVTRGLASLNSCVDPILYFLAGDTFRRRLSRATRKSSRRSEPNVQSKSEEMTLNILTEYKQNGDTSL

human NPP3 = target: T1, human NPP3 (Homo sapiens, UniProt O14638); assay: NPP3 hydrolysis assay; type: in vitro ADME; conditions: 100 μM substrate; vs 100 μM ATP set at 100%
T1 sequence (O14638 1-875): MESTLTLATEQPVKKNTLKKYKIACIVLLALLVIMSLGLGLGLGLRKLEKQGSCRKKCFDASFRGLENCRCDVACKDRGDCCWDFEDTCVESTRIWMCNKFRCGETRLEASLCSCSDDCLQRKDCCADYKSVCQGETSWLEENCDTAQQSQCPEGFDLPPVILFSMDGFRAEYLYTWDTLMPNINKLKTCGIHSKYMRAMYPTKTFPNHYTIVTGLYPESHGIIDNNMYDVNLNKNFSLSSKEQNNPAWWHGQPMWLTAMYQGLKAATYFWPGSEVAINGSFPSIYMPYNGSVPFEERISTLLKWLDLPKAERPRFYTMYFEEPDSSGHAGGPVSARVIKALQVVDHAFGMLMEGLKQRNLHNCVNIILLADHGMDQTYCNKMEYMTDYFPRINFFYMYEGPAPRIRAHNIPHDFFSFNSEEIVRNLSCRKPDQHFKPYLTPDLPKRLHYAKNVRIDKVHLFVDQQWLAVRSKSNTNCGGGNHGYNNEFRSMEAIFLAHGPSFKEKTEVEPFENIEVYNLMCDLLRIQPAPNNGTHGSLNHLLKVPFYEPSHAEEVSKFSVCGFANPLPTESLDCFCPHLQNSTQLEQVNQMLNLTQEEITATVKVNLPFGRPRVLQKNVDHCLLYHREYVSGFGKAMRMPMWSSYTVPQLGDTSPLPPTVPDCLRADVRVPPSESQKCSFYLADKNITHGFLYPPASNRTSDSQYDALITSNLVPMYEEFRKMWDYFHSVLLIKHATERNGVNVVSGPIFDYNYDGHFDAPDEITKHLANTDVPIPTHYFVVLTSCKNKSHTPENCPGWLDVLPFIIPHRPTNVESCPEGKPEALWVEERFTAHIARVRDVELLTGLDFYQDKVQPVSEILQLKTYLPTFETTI

NTPDase2 = target: T2, NTPDase2 (Homo sapiens, UniProt Q9Y5L3); assay: NTPDase2 hydrolysis assay; type: in vitro ADME; conditions: 100 μM substrate; vs 100 μM ATP set at 100%
T2 sequence (Q9Y5L3 1-495): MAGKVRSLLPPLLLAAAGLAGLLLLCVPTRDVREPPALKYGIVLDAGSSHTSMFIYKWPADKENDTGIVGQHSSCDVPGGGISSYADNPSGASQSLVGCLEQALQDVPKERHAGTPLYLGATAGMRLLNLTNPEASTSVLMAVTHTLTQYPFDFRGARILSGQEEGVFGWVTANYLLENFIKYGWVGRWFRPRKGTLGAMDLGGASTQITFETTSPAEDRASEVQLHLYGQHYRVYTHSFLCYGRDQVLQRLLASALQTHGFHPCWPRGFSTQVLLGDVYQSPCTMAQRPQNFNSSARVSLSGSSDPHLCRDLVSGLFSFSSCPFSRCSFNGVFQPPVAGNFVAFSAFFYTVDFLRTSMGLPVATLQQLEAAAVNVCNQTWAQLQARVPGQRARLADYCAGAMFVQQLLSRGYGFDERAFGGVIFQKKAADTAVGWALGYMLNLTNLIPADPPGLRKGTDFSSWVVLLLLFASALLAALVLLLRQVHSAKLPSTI
Outline: (§1)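 Enzymes were transiently expressed in COS-7 cells. Crude protein extracts were made by sonication, 300g clearing at 4 °C and storage at −80 °C, with protein measured by Bradford. Extract was preincubated 3 min at 37 °C in Tris-Ringer buffer, pH 7.4. […] Activity of untransfected-cell extract was subtracted.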

NTPDase1 = target: T3, NTPDase1 (Homo sapiens, UniProt P49961); assay: NTPDase1 hydrolysis assay; type: in vitro ADME; conditions: 100 μM substrate; vs 100 μM ATP set at 100%
T3 sequence (P49961 1-510): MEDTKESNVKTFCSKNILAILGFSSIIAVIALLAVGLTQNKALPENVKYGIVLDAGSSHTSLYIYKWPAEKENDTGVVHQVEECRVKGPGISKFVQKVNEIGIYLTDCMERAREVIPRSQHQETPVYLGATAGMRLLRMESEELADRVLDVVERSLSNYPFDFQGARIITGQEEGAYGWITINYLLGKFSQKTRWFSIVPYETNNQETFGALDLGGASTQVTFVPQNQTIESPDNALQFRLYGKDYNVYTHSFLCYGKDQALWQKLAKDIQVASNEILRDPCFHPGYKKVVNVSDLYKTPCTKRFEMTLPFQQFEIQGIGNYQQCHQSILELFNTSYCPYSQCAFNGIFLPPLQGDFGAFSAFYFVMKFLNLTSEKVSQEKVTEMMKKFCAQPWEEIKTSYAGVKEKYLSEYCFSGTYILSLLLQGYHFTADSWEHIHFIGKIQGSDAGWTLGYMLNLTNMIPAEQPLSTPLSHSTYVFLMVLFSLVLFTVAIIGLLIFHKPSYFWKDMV

NTPDase3 = target: T4, NTPDase3 (Homo sapiens, UniProt O75355); assay: NTPDase3 hydrolysis assay; type: in vitro ADME; conditions: 100 μM substrate; vs 100 μM ATP set at 100%
T4 sequence (O75355 1-529): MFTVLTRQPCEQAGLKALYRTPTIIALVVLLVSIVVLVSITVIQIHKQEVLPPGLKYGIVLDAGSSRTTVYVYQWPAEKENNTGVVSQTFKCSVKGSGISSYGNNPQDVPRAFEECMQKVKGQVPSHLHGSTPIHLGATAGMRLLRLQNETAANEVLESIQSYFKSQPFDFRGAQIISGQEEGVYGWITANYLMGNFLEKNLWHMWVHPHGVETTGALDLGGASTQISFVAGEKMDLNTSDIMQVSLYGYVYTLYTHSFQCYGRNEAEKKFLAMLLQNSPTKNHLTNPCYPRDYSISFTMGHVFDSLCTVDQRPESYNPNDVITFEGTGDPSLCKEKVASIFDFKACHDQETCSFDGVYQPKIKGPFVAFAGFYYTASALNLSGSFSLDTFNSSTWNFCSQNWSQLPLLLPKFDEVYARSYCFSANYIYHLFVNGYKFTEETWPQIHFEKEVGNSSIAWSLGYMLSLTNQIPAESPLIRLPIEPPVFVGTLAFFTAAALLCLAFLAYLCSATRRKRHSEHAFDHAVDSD
Outline: as §1

[9] = human blood serum/RPMI-1640, 37 °C

2-MeS-α-borano-ATP (A-isomer) [analogue 4A]
EC50 (P2Y1R): 2.6 nM

Nc1ncnc2c1ncn2[C@@H]1O[C@H](COP(=O)(O)OP(=O)(O)O)[C@@H](O)[C@H]1O [ADP]
degradation by alkaline phosphatase after 3 h [1]: completely degraded | half-life in human blood serum [2, 9]: 1.4 h

Nc1ncnc2c1ncn2[C@@H]1O[C@H](COP(=O)(O)OP(=O)(O)OP(=O)(O)OC[C@@H]2O[C@H](n3cnc4c(N)ncnc43)[C@@H](O)[C@H]2O)[C@@H](O)[C@H]1O [Ap3A, diadenosine triphosphate]
effect on IOP (increase or reduction) (rabbit IOP [3]): increase IOP

Nc1ncnc2c1ncn2[C@@H]1O[C@H](COP(=O)(O)OP(=O)(O)OP(=O)(O)OP(=O)(O)O)[C@@H](O)[C@H]1O [Ap4, adenosine tetraphosphate]
effect on IOP (increase or reduction) (rabbit IOP [3]): reduced

Nc1ncnc2c1ncn2[C@@H]1O[C@H](COP(=O)(O)OP(=O)(O)OP(=O)(O)OP(=O)(O)OC[C@H]2O[C@@H](n3cnc4c(N)ncnc43)[C@H](O)[C@@H]2O)[C@@H](O)[C@H]1O [Ap4A, diadenosine tetraphosphate]
effect on IOP (increase or reduction) (rabbit IOP [3]): reduced

Nc1ncnc2c1ncn2[C@@H]1O[C@H](COP(=O)(O)OP(=O)(O)OP(=O)(O)OP(=O)(O)OP(=O)(O)OC[C@H]2O[C@@H](n3cnc4c(N)ncnc43)[C@H](O)[C@@H]2O)[C@@H](O)[C@H]1O [Ap5A, diadenosine pentaphosphate]
effect on IOP (increase or reduction) (rabbit IOP [3]): increase IOP

CSc1nc(N)c2ncn([C@@H]3O[C@H](COP(=O)(O)OP(=O)(O)CP(=O)(O)O)[C@@H](O)[C@H]3O)c2n1 [analogue 1, 2-MeS-β,γ-CH2-ATP]
EC50 (P2Y1R): 80 nM | fraction ionized at physiological pH [4]: 9% | duration of the reduction in IOP (mean-time effect) (rabbit IOP [5]; 100 μM, 10 μL): 3.5 h | t1/2 in human blood serum [6]: 12.1 h

BP(=O)(OC[C@H]1O[C@@H](n2cnc3c(N)nc(SC)nc32)[C@H](O)[C@@H]1O)OP(=O)(O)CP(=O)(O)O (stereo partly drawn) [analogue 3, 2-MeS-α-B,β,γ-CH2-ATP]
t1/2 of hydrolysis at pH 1.4 [7]: 14.5 h

BP(=O)(OC[C@H]1O[C@@H](n2cnc3c(N)nc(SC)nc32)[C@H](O)[C@@H]1O)OP(=O)(O)CP(=O)(O)O (some centres unmarked) [analogue 3B]
EC50 (P2Y1R): 17200 nM

CSc1nc(N)c2ncn([C@@H]3O[C@H](COP(=O)(O)OP(=O)(O)O)[C@@H](O)[C@H]3O)c2n1 [analogue 7, 2-MeS-ADP]
degradation by alkaline phosphatase after 3 h [1]: 87% | half-life at 0.248 mM ([2]; human, human blood serum diluted with RPMI-1640 medium): 23.5 h

CSc1nc(N)c2ncn([C@@H]3O[C@H](COP(=O)(O)OP(=O)(O)C(Cl)(Cl)P(=O)(O)O)[C@@H](O)[C@H]3O)c2n1 [analogue 9, β,γ-CCl2-2-MeS-ATP]
t1/2 of hydrolysis at pH 1.4 [8]: 65 h | duration of the reduction in IOP (mean-time effect) (rabbit IOP [5]; 100 μM, 10 μL): 4.5 h | degradation in human blood serum over 24 h [2, 9]: 15%

BP(=O)(OCC1OC(n2cnc3c(N)nc(SC)nc32)C(O)C1O)OP(=O)(O)C(F)(F)P(=O)(O)O (stereo not drawn) [analogue 10, α-borano-β,γ-CF2-2-MeS-ATP]
resistance to hydrolysis by alkaline phosphatase [1]: completely resistant

BP(=O)(OC[C@H]1O[C@@H](n2cnc3c(N)nc(SC)nc32)[C@H](O)[C@@H]1O)OP(=O)(O)C(F)(F)P(=O)(O)O (stereo partly drawn) [analogue 10B, 2-MeS-adenosine-5′-O-(α-boranotriphosphate)-β,γ-CF2]
t1/2 of hydrolysis at pH 1.4 [8]: ~8 h | fold reduction in P2Y1R activity vs analogue 8 (turkey P2Y1 receptor; replacement of nonbridging oxygen with BH3): 3 fold

BP(=O)(OCC1OC(n2cnc3c(N)nc(SC)nc32)C(O)C1O)OP(=O)(O)C(Cl)(Cl)P(=O)(O)O (stereo not drawn) [analogue 12, α-borano-β,γ-CCl2-2-MeS-ATP]
resistance to hydrolysis by alkaline phosphatase [1]: completely resistant

BP(=O)(OC[C@H]1O[C@@H](n2cnc3c(N)nc(SC)nc32)[C@H](O)[C@@H]1O)OP(=O)(O)C(Cl)(Cl)P(=O)(O)O (stereo partly drawn) [analogue 12B, 2-MeS-adenosine-5′-O-(α-boranotriphosphate)-β,γ-CCl2]
relative hydrolysis by NPP3 (human NPP3): completely resistant | fold less potent at P2Y1R than the A isomer 12A (turkey P2Y1 receptor; B isomer vs A isomer): 2 fold | relative hydrolysis by NTPDase2 (NTPDase2): completely resistant | relative hydrolysis by NTPDase1 (NTPDase1): completely resistant | relative hydrolysis by NTPDase3 (NTPDase3): completely resistant

CSc1nc(N)c2ncn([C@@H]3O[C@H](COP(=O)(O)C(F)(F)P(=O)(O)O)[C@@H](O)[C@H]3O)c2n1 [analogue 13, 2-MeS-adenosine-5′-O-diphosphate-α,β-difluoromethylene]
starting material remaining at pH 1.4 ([8]; pH 1.4, after 30 days): 61%

CSc1nc(N)c2ncn([C@@H]3O[C@H](COP(=O)(O)C(Cl)(Cl)P(=O)(O)O)[C@@H](O)[C@H]3O)c2n1 [analogue 14, 2-MeS-Rα,β-dichloromethylene-ADP]
hydrolysis of the starting material at pH 1.4 ([8]; pH 1.4, after 6 days): 15% | degradation in human blood serum over 24 h [2, 9]: completely resistant

CC(C)OC(=O)CCC/C=C\C[C@@H]1[C@@H](CC[C@@H](O)CCc2ccccc2)[C@H](O)C[C@@H]1O [latanoprost]
duration of the reduction in IOP (mean-time effect) (rabbit IOP [5]; commercial drug, 0.005%, 40 μL): 5.5 h

α-B,β,γ-CH2-ATP [analogue 2]
t1/2 of hydrolysis at pH 1.4 [7]: 19 h
